Only some compounds are listed: those with a hit (about 4.3% of all), similar ones and a draw of the others.
STAT1 activator = STAT1 signaling activation. NIH 3T3 STAT1-luciferase reporter, IFN-gamma, luminescence; 100% = IFN-gamma alone, no compound. actives 2.6% (n = 200,000). activation (% of control), % at 5.5 µM;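 active means activation above the screen-wide mean activation plus 3 SD, cut at about 130% in these data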
FLuc act counter = affects firefly luciferase, flagging false hits in luciferase stimulation screens; P08659; ATPlite luciferase biochemical, luminescence, 10 min; 0 = ATP-free wells, 1 = DMSO control; activation factor at 10 µM; 200,000 tested, under 10 active; AID 1027;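 active means luciferase activation factor, scaled between plate controls, of at least 2 with compound at 10 µM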
Target sequence (P08659 whole entry, looked up): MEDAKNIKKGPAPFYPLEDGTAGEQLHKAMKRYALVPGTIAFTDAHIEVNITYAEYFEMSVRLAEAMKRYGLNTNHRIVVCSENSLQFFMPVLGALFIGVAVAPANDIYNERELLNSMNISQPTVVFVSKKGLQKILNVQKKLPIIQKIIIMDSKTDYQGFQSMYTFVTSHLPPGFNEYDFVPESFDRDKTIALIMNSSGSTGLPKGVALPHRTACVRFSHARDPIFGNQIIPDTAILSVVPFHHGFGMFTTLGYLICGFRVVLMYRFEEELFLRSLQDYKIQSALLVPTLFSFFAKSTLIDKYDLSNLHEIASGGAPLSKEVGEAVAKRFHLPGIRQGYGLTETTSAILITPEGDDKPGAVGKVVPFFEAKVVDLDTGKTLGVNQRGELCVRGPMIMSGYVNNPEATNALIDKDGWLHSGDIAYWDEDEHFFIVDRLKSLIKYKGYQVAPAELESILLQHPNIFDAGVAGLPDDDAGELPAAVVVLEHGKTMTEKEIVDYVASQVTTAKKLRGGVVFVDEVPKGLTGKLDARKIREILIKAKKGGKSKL
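Material: Luciferase/luciferin reagent mix; Doses: test compounds dosed from 2 mM stocks in 100% DMSO; Schedule: 10 min incubation after luciferase reagent addition, room temperature; Measured by: luminescence from luciferase reaction; Read-out: luminescence gain marking luciferase activators.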
NF-kB neuron act = raises NF-kB expression in human neuronal cells. actives 1.6% (n = 190,000). AID 1239. fold change at 12.5 µM. NF-kB reporter expression; active compounds read high; in the data active means fold change above about 3.3
FLuc inh counter = Photinus pyralis luciferase inhibition counter-screen; P08659; actives 1.5% (n = 200,000); ATPLite firefly luciferase biochemical luminescence, 10 min; AID 1006; inhibition, % at 10 µM;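 active means inhibition above about 50% when tested at 10 µM, limit read from the data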
APP 5'UTR act = activates APP 5'UTR luciferase reporter; SH-SY5Y APP 5'UTR luciferase reporter, luminescence; zero percent = DMSO vehicle wells; activation, % at 2 µM; actives 1% (n = 190,000); AID 1276;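 active means activation above a set limit, based on mean plus 3 SD of controls, cut at about 140% in these data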
Each line names hits and unclear results; the compound was inactive in the other large screens.

Cc1cccc(/C=N/Nc2nncc3ccccc23)c1	FLuc inh counter 94.2, APP 5'UTR act 207.9
O=C(Nc1ccc(N2CCCC2)cc1)C(c1ccccc1)c1ccccc1	none
Cn1c(C2=C(O)CN(c3ccccc3)C2=N)nc2ccccc21	none
CCOC(=O)CN(Cc1sccc1C)C(=O)Nc1ccc(OCC)cc1	none
Cn1c(-c2ccc([N+](=O)[O-])cc2)nc2ccccc21	none
Cn1ccnc1SCc1cn2cc(Br)ccc2n1	APP 5'UTR act 163.9
Cc1cccc(-n2ncc3c(N4CCC(C)CC4)ncnc32)c1	STAT1 activator 143, NF-kB neuron act 4.3
Cn1cccc1/C=N/N1CCN(c2ccccc2)CC1	none
Cc1cc(C)cc(COn2ccnc2)c1	none
Cc1nc(-c2coc3cc(O)c(C)cc3c2=O)cs1	FLuc inh counter 82.7, APP 5'UTR act 142.0
COc1cc(N/N=C/c2ccccc2O)ncn1	none
N/C(=N\OC(=O)Cc1ccccc1)c1ccccc1Cl	STAT1 activator 147.4
O=C(c1ccccc1O)N1N=C(c2ccccc2)CC1(O)C(F)(F)F (stereo not drawn)	none
CN(C)c1ncccc1-c1nc2ccccc2s1	none
Cc1nc(C)c(-c2csc(Nc3ccc(F)cc3)n2)s1	STAT1 activator 142.3
O=C(CSc1nnc2ccccn12)N1CCc2ccccc21	STAT1 activator 135
CCn1cnc2cc(NC(=O)c3cccs3)ccc21	STAT1 activator 135.3, FLuc inh counter 50.8
COC(=O)Cc1csc(Nc2ccc(F)c(Cl)c2)n1	none
O=C(NC1CCCCC1)C(c1ccccn1)N(C(=O)c1csnn1)C1CCCCC1 (stereo not drawn)	none
COc1ccc(NC(=O)CC2SC3=NCCN3C2=O)cc1 (stereo not drawn)	none
COc1ccc2nc(NC3=NCCC3)sc2c1	STAT1 activator 136
O=C(Nc1ccccc1)c1ccc(-c2ccccc2)s1	STAT1 activator 137
O=C(CSc1ccc(-c2ccccn2)nn1)N1CCc2ccccc21	none
O=C(c1cccs1)N1CCC(c2ccccc2)C1 (stereo not drawn)	STAT1 activator 135
O=C(Cc1ccccc1)Nc1nc(-c2cccc([N+](=O)[O-])c2)cs1	none
COc1ccc(-n2ncc3c(Nc4cccc(C)c4)ncnc32)cc1	none
S=C(NCC1CCCO1)N1CCN(c2nc(-c3ccccc3)cs2)CC1 (stereo not drawn)	none
Cc1nc2cc(Nc3nnc(-c4ccccc4)c4ccccc34)ccc2n1C	FLuc inh counter 92
O=C(Nc1ccccc1)N1CCC(c2ccccc2)C1 (stereo not drawn)	STAT1 activator 138
COc1ccc(Nc2cc(Cl)nc(N)n2)cc1OC	none
CCCCN1CCc2c([nH]c3c(C)cccc23)C1=O	NF-kB neuron act 3.5
[O-]/[N+](=C/c1cccnc1)c1ccc(Br)cc1	none
Clc1ccc(-c2cn3nc4c(nc3n2)CCCC4)cc1	FLuc inh counter 59, APP 5'UTR act 191
Cn1c(-c2ccccc2)cnc1SCc1nc2ccccc2c(=O)[nH]1	STAT1 activator 134, FLuc inh counter 61, APP 5'UTR act 142
c1cncc(-c2nnc(-c3cccnc3)nn2)c1	none
COc1ccc(NC(=O)Nc2ccccc2OC)cc1	none
CC(=O)c1sc(NC(=O)c2cc(=O)c3ccccc3o2)nc1C	FLuc inh counter 83
N/C(=N\OC(=O)c1cccc(Cl)c1)c1cccnc1	FLuc inh counter 68.3
O=C(Nc1ccccc1)c1ccc(OC(=O)c2cc3ccccc3o2)cc1	none
CCCCNC(=O)c1ccccc1NC(=O)CCC	none
Cc1ccc2nc(-c3ccc(NC(=O)COC(=O)c4ccc(Br)o4)cc3)sc2c1	STAT1 activator 141.7, NF-kB neuron act 5.35, APP 5'UTR act 135.6
COc1ccc(-c2nc(-c3cccc([N+](=O)[O-])c3O)cc(=O)o2)cc1OC	none
CCCC(=O)Nc1ccc2oc(-c3ccncc3)nc2c1	none
Cn1c(-c2ccc(F)cc2)cnc1SCC(=O)N1CCCCC1	STAT1 activator 138.5, NF-kB neuron act 3.92
Oc1ccc(/C=N/Nc2ccccc2)cc1	none
Cc1cc(-c2ccc(Br)cc2)n[nH]1	STAT1 activator 137
O=[N+]([O-])c1cccc(-c2csc(Nc3ccccc3)n2)c1	STAT1 activator 143.2
COc1cccc(N=c2oc3ccc(OC)cc3cc2-c2nc3ccccc3[nH]2)c1	STAT1 activator 134.8
O=C(/C=C/c1ccccc1)NCCC1=CCCCC1	STAT1 activator 148
COc1cccc(C(=O)N/N=c2\sc3ccccc3n2C)c1	none
CN1CCN(c2ncnc3c2cnn3-c2ccc(Cl)cc2)CC1	none
COc1ccc(-c2nnc(SCC#N)o2)cc1	none
N/C(=N\OC(=O)Cc1ccc(Cl)cc1)c1cccnc1	none
CCc1ccc(NC(=O)COc2ccc(F)cc2C(=O)c2cnn(-c3ccccc3)c2)cc1	STAT1 activator 130
CC(=O)c1ccc(NC(=O)c2cn(-c3ccccc3)nc2-c2ccncc2)cc1	none (no result: APP 5'UTR act)
CCOC(=O)C1CCN(c2ncnc3c2cnn3-c2ccc(OC)cc2)CC1	none
Cc1ccc(/C=N/NC(=O)c2ccccn2)o1	STAT1 activator 130
CN(C)/C=N/C1=C(C#N)C(c2cccs2)c2ccc3ccccc3c2O1 (stereo not drawn)	none
c1ccc(Cc2nnc(-c3ccccc3)o2)cc1	STAT1 activator 130
COC(=O)c1nc2ccc(N3CCOCC3)cc2c(C)c1C(=O)OC	FLuc inh counter 87
O=C(CSc1ncn[nH]1)Nc1ccc2c(c1)CCC2	none
Nc1ccc(Nc2nc(-c3ccncc3)cs2)cc1	FLuc inh counter 59.0
Cc1c(C(=O)Nc2ccc(Cl)cn2)oc2ccccc12	none
Cc1cccc(-n2ncc3c(Nc4ccc(F)cc4)ncnc32)c1	none (no result: STAT1 activator, NF-kB neuron act, APP 5'UTR act)
O=C(N/N=C/c1ccc(OC(=O)c2ccco2)cc1)c1ccccn1	FLuc inh counter 52
Fc1ccccc1N=C1NN=C(c2ccccc2)CS1	STAT1 activator 143, NF-kB neuron act 4.6, APP 5'UTR act 158
O=C(Nc1ccc2cn[nH]c2c1)c1ccccc1F	STAT1 activator 147, FLuc inh counter 53
CCC(C)NC(=O)COC(=O)c1ccc(Cl)cc1O (stereo not drawn)	none
COc1cccc(N=c2oc3ccccc3cc2-c2nc3ccccc3[nH]2)c1	STAT1 activator 146.6, NF-kB neuron act 3.51
c1ccc(-c2csc(Nc3cccnc3)n2)nc1	none
Cc1ccccc1-c1noc(-c2ccc(O)cc2)n1	STAT1 activator 140.3, NF-kB neuron act 7.71, APP 5'UTR act 156.5
O=C(O)Cn1cc(/C=c2/sc3nc4ccccc4n3c2=O)c2ccccc21	STAT1 activator 131
COC(=O)Cc1c(C)c2ccc(OCC(C)=O)c(C)c2oc1=O	STAT1 activator 130
Cc1cc(NC(=O)c2ccccc2)sc1C	STAT1 activator 131, NF-kB neuron act 5.3, FLuc inh counter 64, APP 5'UTR act 154

Source: PubChem BioAssay
